According to the array DNA melting data of Ke et al. (doi:10.1101/2024.01.08.574731):

Columns and labels:
[1] = folding enthalpy; higher = less favourable; fluorescence melt of hairpins on a sequencing array, two-state fit; conditions: sodium 0.088 M
Procedure, shortened: (§1)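 Bootstrapped two-state fits yielded melting temperature and folding enthalpy for library hairpins. Cy3 fluorescence, with annealed Cy3 and quencher oligos, was imaged on a sequenced MiSeq flow cell in 50 mM Na-HEPES pH 8.0, 25 mM NaCl in 2.5 °C steps up to 60 °C, and normalised to pre-quench Cy3 and to control constructs. Four replicates were combined by inverse variance, and fitted temperatures were raised by 9.35 °C to match UV melts.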

[2] = melting temperature; fluorescence melt of hairpins on a sequencing array, two-state fit, raised by 9.35 °C to match UV melts; conditions: sodium 0.088 M
Procedure, shortened: as §1

Sequence | folding enthalpy [1] [kcal/mol] | Tm [2] [°C]
GGGAAGGGAAACCTTTCC ((.((((....)))).)) | -24.4 | 45.7
GGGAATCGAAAGATACCC (((.(((....))).))) | -30.1 | 49.6
GGGAATCGAAAGATCCC (((.(((....)))))) | -24.6 | 49.7
GGGAATGAAAATTCCC ((((((....)))))) | -40.6 | 56
GGGACAGGAAACTGTCTC (.(((((....))))).) | -28.1 | 51.1
GGGACAGGAAACTGTTCC ((.((((....)))).)) | -36.8 | 51.4
GGGACCACGAAAGTGCCC (((..(((....)))))) | -15.7 | 40
GGGACCGAAAGGTAACCC ((((((....)))..))) | -18.9 | 46.1
GGGACCGAAAGGTTGCCC ((((((....)))..))) | -14.5 | 37.6
GGGACCGCGAAAGCGCCC (((..(((....)))))) | -12.5 | 39.2
GGGACCGGAAACGACCCC (((..((....))..))) | -25.2 | 35.5
GGGACGGGAAACCGTTCC ((.((((....)))).)) | -35.2 | 57.2
GGGACGTCGAAAGACCCC (((..(((....)))))) | -18.4 | 41
GGGACTGGAAACAGTCTC (.(((((....))))).) | -20.6 | 51.7
GGGAGAACGAAAGTTCCC (((..(((....)))))) | -17.1 | 47.7
GGGAGACCGAAAGGTCCC (((..(((....)))))) | -12.8 | 53.2
GGGAGAGGAAACCCTCCC (((((.(....).))))) | -28.6 | 47.6
GGGAGAGGAAACTCCCCC (((.(((....))).))) | -17.8 | 49.4
GGGAGAGGAAACTCTCTC (.(((((....))))).) | -21.4 | 46.2
GGGAGCCGAAAGGCACCC (((.(((....))).))) | -29.5 | 67.1
GGGAGCGAAAGCTGCCCC ((((((....)))..))) | -12.6 | 58.1
GGGAGGCGAAAGCCACCC (((.(((....))).))) | -25.1 | 65.6
GGGAGGGAAACCTCCC ((((((....)))))) | -32 | 65.8

Sequence | folding enthalpy [1] [kcal/mol] | Tm [2] [°C]
GGGAGGGGAAACCCTTCC ((.((((....)))).)) | -32.4 | 51.6
GGGAGGTCGAAAGACCCC (((..(((....)))))) | -14.4 | 54.5
GGGAGTCGAAAGACACCC (((.(((....))).))) | -30 | 56.9
GGGAGTGCGAAAGCACCC (((..(((....)))))) | -11.6 | 55.2
GGGAGTGGAAACATTCCC ((((.((....)).)))) | -33.5 | 48.2
GGGATAACGAAAGTTCCC (((..(((....)))))) | -26.7 | 42.4
GGGATACGAAAGTACCCC (((.(((....))).))) | -37.4 | 50.8
GGGATACGAAAGTAGCCC (((.(((....))).))) | -43.9 | 63.1
GGGATAGGAAACTACCCC (((.(((....))).))) | -23 | 38.7
GGGATAGGAAACTGTTCC ((.(.((....)).).)) | -16.5 | 28.6
GGGATCGAAAGATCCCCC ((((((....)))..))) | -10.2 | 68.2
GGGATCGAAAGATCGCCC ((((((....)))..))) | -15.3 | 47.2
GGGATCGAAAGATCTCCC ((((((....)))..))) | -14.1 | 47.2
GGGATCGAAAGATTGCCC ((((((....)))..))) | -14.6 | 32.6
GGGATCGAAAGATTTCCC ((((((....)))..))) | -19 | 32.3
GGGATGCGAAAGCACCC (((.(((....)))))) | -21.4 | 60
GGGATGGGAAACCGTTCC ((.(.((....)).).)) | -27 | 39.1
GGGATGGGAAACTATCCC (((((.(....).))))) | -30.5 | 49.8
GGGATTCGAAAGAACCC (((.(((....)))))) | -25.5 | 47.1
GGGCAATCGAAAGATCCC (((..(((....)))))) | -21.5 | 34
GGGCACCCGAAAGGGCCC (((..(((....)))))) | -36.7 | 58
GGGCACGAAAGTGGGCCC ((((((....)))..))) | -31.8 | 58.4
GGGCACGAAAGTGTTCCC ((((((....)))..))) | -17.7 | 46.1

Sequence | folding enthalpy [1] [kcal/mol] | Tm [2] [°C]
GGGCACGCGAAAGCGCCC (((..(((....)))))) | -16.2 | 58.7
GGGCACGGAAACATGCCC (((((.(....).))))) | -37.6 | 51.5
GGGCACGGAAACGCGCCC ((((.((....)).)))) | -44 | 64.3
GGGCAGGGAAACCTGCTC (.(((((....))))).) | -20 | 59.6
GGGCAGGGAAACCTGTCC ((.((((....)))).)) | -43.9 | 57.1
GGGCATACGAAAGTACCC (((..(((....)))))) | -19.6 | 34.7
GGGCATGGAAACGTGCTC (.(((.(....).))).) | -20.8 | 45
GGGCCACGAAAGTGTCCC (((.(((....))).))) | -45.3 | 57.3
GGGCCAGCGAAAGCTCCC (((..(((....)))))) | -14.5 | 40.3
GGGCCAGGAAACTGGCTC (.(((((....))))).) | -16.1 | 61
GGGCCATCGAAAGATCCC (((..(((....)))))) | -16.4 | 31.6
GGGCCCGAAAGGGAACCC ((((((....)))..))) | -15.6 | 57.5
GGGCCCGAAAGGGCTCCC ((((((....)))..))) | -9.89 | 59.7
GGGCCCGAAAGGGGTCCC ((((((....)))..))) | -14.5 | 66.2
GGGCCCGAAAGGGTTCCC ((((((....)))..))) | -15.2 | 51.5
GGGCCCGGAAACAGGCCC (((((.(....).))))) | -34.2 | 59.1
GGGCCCTCGAAAGAGCCC (((..(((....)))))) | -23 | 48.1
GGGCCGCGAAAGCGACCC (((.(((....))).))) | -29.7 | 68.8
GGGCCGGGAAACCAGCCC ((((.((....)).)))) | -49.3 | 54.3
GGGCCGGGAAACCGGCTC (.(((((....))))).) | -15.4 | 66.8
GGGCCGTCGAAAGACCCC (((..(((....)))))) | -16.6 | 44.4
GGGCGCGAAAGCGGGCCC ((((((....)))..))) | -13.4 | 64.8
GGGCGCTCGAAAGAGCCC (((..(((....)))))) | -14 | 56.9

Sequence | folding enthalpy [1] [kcal/mol] | Tm [2] [°C]
GGGCGGGGAAACCCGCTC (.(((((....))))).) | -15.2 | 64.7
GGGCGTACGAAAGTACCC (((..(((....)))))) | -17.4 | 50.2
GGGCGTCGAAAGACCCC (((.(((....)))))) | -37.1 | 58.9
GGGCGTGGAAACACGCTC (.(((((....))))).) | -14.5 | 62.4
GGGCTAGCGAAAGCTCCC (((..(((....)))))) | -15.1 | 38.8
GGGCTAGGAAACCAGCCC (((((.(....).))))) | -44.8 | 54.1
GGGCTAGGAAACTAACCC (((.(((....))).))) | -31.5 | 39.2
GGGCTCACGAAAGTGCCC (((..(((....)))))) | -21 | 51.9
GGGCTCCGAAAGGAACCC (((.(((....))).))) | -44.1 | 56.5
GGGCTCGAAAGAGCTCCC ((((((....)))..))) | -10.6 | 50
GGGCTCGAAAGAGGCCCC ((((((....)))..))) | -12.3 | 67
GGGCTGGGAAACCAACCC (((.(((....))).))) | -30 | 49
GGGCTGGGAAACCGGTCC ((.(.((....)).).)) | -44.6 | 49.2
GGGCTGGGAAACTGGCCC ((((..(....)..)))) | -48.3 | 54.3
GGGCTTACGAAAGTACCC (((..(((....)))))) | -20.9 | 34.4
GGGCTTGAAAAAGCCC ((((((....)))))) | -35.8 | 68.1
GGGCTTGGAAACGAGCCC (((((.(....).))))) | -51.4 | 59.2
GGGGAACGAAAGTTACCC (((.(((....))).))) | -47.9 | 60.6
GGGGAACGAAAGTTGCCC (((.(((....))).))) | -39.1 | 64
GGGGAATCGAAAGATCCC (((..(((....)))))) | -22.5 | 49.1
GGGGACGAAAGTCAACCC ((((((....)))..))) | -17.6 | 49
GGGGACGAAAGTCGGCCC ((((((....)))..))) | -27.2 | 56.4
